Laboratory results taken from ChEMBL document CHEMBL1126783, “Design of potent, cyclic peptide bradykinin receptor antagonists from conformationally constrained linear peptides” (J Med Chem, 1993).
Where a SMILES comes first, the peptide text is derived from it. Bridges are numbered along the chain shown (N, C = ends). [ ]: non-standard residue; d: D form. Oic = O=C(O)[C@@H]1C[C@@H]2CCCC[C@@H]2N1; Hyp = O=C(O)[C@@H]1C[C@@H](O)CN1; dTic = O=C(O)[C@H]1Cc2ccccc2CN1

How the values were obtained:
B2 bradykinin receptor [1] = molecular target: T1, B2 bradykinin receptor (Cavia porcellus, UniProt O70526); test: Binding affinity against [3H]bradykinin binding to bradykinin receptor B2 in guinea pig ileal membrane; assay type: cell membranes
T1 sequence (O70526 whole entry): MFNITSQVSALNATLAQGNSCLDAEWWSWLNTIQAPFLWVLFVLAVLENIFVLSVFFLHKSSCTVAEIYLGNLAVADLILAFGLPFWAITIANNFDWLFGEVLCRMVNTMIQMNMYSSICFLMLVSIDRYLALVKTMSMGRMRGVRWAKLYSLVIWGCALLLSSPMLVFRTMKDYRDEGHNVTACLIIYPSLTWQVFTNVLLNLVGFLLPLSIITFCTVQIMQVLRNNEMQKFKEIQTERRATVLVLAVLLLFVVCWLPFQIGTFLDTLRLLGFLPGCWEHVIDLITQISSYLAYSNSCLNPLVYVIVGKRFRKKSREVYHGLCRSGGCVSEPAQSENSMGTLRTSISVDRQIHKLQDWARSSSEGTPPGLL
Summary of the method: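 Competition binding against [³H]bradykinin on guinea pig ileal membrane preparations, with affinity given as Ki following a previously described method. The ileum expresses only B2 receptors.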

B2 bradykinin receptor [2] = molecular target: T1, B2 bradykinin receptor; test: Antagonism against bradykinin receptor B2 in guinea pig ileal tissue; assay type: functional; details: read-out: pA2 (converted)
Summary of the method: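 Functional antagonism recorded as pA2 in isolated guinea pig ileal tissue, a preparation that expresses only B2 receptors. The procedure follows conventional, previously reported methods.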

SMILES | Ki (B2 bradykinin receptor [1]) [nM] | Kb (B2 bradykinin receptor [2]) [nM]
CC(NC(=O)[C@@H]1C[C@H](O)CN1C(=O)[C@@H]1CCCN1C(=O)[C@H](CCCN=C(N)N)NC(=O)[C@H](N)CCCN=C(N)N)C(=O)N[C@@](C)(Cc1ccccc1)C(=O)N[C@@H](CO)C(=O)N1Cc2ccccc2C[C@@H]1C(=O)N1C2CCCCC2C[C@H]1C(=O)N[C@@H](CCCN=C(N)N)C(=O)O (some centres not stated) | 3030 | –
CN(CC(=O)N(C)[C@@H](Cc1ccccc1)C(=O)N[C@@H](CO)C(=O)N1Cc2ccccc2C[C@@H]1C(=O)N1C2CCCCC2C[C@H]1C(=O)N[C@@H](CCCN=C(N)N)C(=O)O)C(=O)[C@@H]1C[C@H](O)CN1C(=O)[C@@H]1CCCN1C(=O)[C@H](CCCN=C(N)N)NC(=O)[C@H](N)CCCN=C(N)N (some centres not stated) | 1690 | –
CC(NC(=O)[C@@H]1C[C@H](O)CN1C(=O)[C@@H]1CCCN1C(=O)[C@H](CCCN=C(N)N)NC(=O)[C@H](N)CCCN=C(N)N)C(=O)N[C@@H](Cc1ccccc1)C(=O)N[C@@H](CO)C(=O)N1Cc2ccccc2C[C@@H]1C(=O)N1C2CCCCC2C[C@H]1C(=O)N[C@@H](CCCN=C(N)N)C(=O)O (some centres not stated) | 82.3 | –
N=C(N)NCCC[C@@H](N)C(=O)N[C@@H](CCCNC(=N)N)C(=O)N[C@H]1CSSC[C@@H](C(=O)N[C@@H](CO)C(=O)N2Cc3ccccc3C[C@@H]2C(=O)N2[C@H](C(=O)N[C@@H](CCCNC(=N)N)C(=O)O)C[C@@H]3CCCC[C@@H]32)NC(=O)CNC(=O)[C@@H]2CCCN2C1=O (H-[dR]RCPGCS[dTic][Oic]R-OH; disulfide 3-6) | – | 240
NC(N)=NCCC[C@@H](N)C(=O)N[C@@H](CCCN=C(N)N)C(=O)N[C@H]1CSSC[C@@H](C(=O)N2Cc3ccccc3C[C@@H]2C(=O)N2[C@H](C(=O)N[C@@H](CCCN=C(N)N)C(=O)O)C[C@@H]3CCCC[C@@H]32)NC(=O)[C@H](Cc2ccccc2)NC(=O)CNC(=O)[C@@H]2CCCN2C1=O (H-[dR]RCPGFC[dTic][Oic]R-OH; disulfide 3-7) | – | 501

More lines, in order of falling Ki (B2 bradykinin receptor [1]), values ahead:

Ki (B2 bradykinin receptor [1]) [nM] | Kb (B2 bradykinin receptor [2]) [nM] | SMILES
30.8 | – | CN(CC(=O)N[C@@H](Cc1ccccc1)C(=O)N[C@@H](CO)C(=O)N1Cc2ccccc2C[C@@H]1C(=O)N1C2CCCCC2C[C@H]1C(=O)N[C@@H](CCCN=C(N)N)C(=O)O)C(=O)[C@@H]1C[C@H](O)CN1C(=O)[C@@H]1CCCN1C(=O)[C@H](CCCN=C(N)N)NC(=O)[C@H](N)CCCN=C(N)N (some centres not stated)
26.5 | 2510 | CN(C(=O)CNC(=O)[C@@H]1C[C@H](O)CN1C(=O)[C@@H]1CCCN1C(=O)[C@H](CCCN=C(N)N)NC(=O)[C@H](N)CCCN=C(N)N)[C@@H](Cc1ccccc1)C(=O)N[C@@H](CO)C(=O)N1Cc2ccccc2C[C@@H]1C(=O)N1C2CCCCC2C[C@H]1C(=O)N[C@@H](CCCN=C(N)N)C(=O)O (some centres not stated)
0.54 | 12.6 | C[C@@](Cc1ccccc1)(NC(=O)CNC(=O)[C@@H]1C[C@H](O)CN1C(=O)[C@@H]1CCCN1C(=O)[C@H](CCCN=C(N)N)NC(=O)[C@H](N)CCCN=C(N)N)C(=O)N[C@@H](CO)C(=O)N1Cc2ccccc2C[C@@H]1C(=O)N1C2CCCCC2C[C@H]1C(=O)N[C@@H](CCCN=C(N)N)C(=O)O (some centres not stated)
0.08 | 1.51 | NC(N)=NCCC[C@@H](N)C(=O)N[C@@H](CCCN=C(N)N)C(=O)N1CCC[C@H]1C(=O)N1C[C@H](O)C[C@H]1C(=O)NCC(=O)N[C@@H](Cc1ccccc1)C(=O)N[C@@H](CO)C(=O)N1Cc2ccccc2C[C@@H]1C(=O)N1[C@H](C(=O)N[C@@H](CCCN=C(N)N)C(=O)O)C[C@@H]2CCCC[C@@H]21 (H-[dR]RP[Hyp]GFS[dTic][Oic]R-OH)
